IC50 data for three compounds are collected here from paper PMC11375723 (ACS Omega, 2024).

Where only a bound is given, the exact number is not on record here.

Holding throughout (type): cell-based, human
Test [1] deals with HT-1080 fibrosarcoma cells. The test is described as follows: Resazurin antiproliferative microtiter assay, HT-1080. Conditions: read-out: IC50, μM (± SEM), HT-1080, 48 h drug exposure. In short, it runs like this: (§1)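 Human cells at 37 °C, 5% CO2, with 10% cosmic calf serum in DMEM/F12 (A549), DMEM (MDA-MB-231, HFF) or EMEM (HT-1080, MRC-5). Plated 5,000 cells/180 µL and left 24 h to adhere. Test compound 0.1–100 µM, quadruplicate, 2–3 repeats, 48 h. Then 0.1% resazurin; fluorescence ex 530/em 590 after 24–48 h.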
In general terms: Alamar Blue is a resazurin reagent that responds to reducing activity.

The subject of test [2] is A549 lung carcinoma cells. Description: Resazurin antiproliferative microtiter assay, A549. Conditions: read-out: IC50, μM (± SEM), A549, 48 h drug exposure. In short, it runs like this: as §1
Test [3] has as its system MDA-MB-231 breast carcinoma cells. Description: Resazurin antiproliferative microtiter assay, MDA-MB-231. The conditions noted are these: read-out: IC50, μM (± SEM), MDA-MB-231, 48 h drug exposure. In short, it runs like this:
as §1

For orientation: IC50 means the point on the concentration scale where inhibition reaches its midpoint. On to “Piperidine-2-(4-methoxyphenyl)diazothioformamide – Cu(l)Br [Compound 5c]”, for which the IC50 in test [1] was under 1 µM.
On to `N.N.[Cl][Pt][Cl]` [Cisplatin], for which the IC50 in test [2] is 19 µM; in test [1], 17.5 µM; in test [3], 48.6 µM.
As to “Pyrrolidine-2-(4-methoxyphenyl)diazothioformamide – Cu(l)I [Compound 4b]”, the IC50 in test [1] is under 1 µM.
